# Vif imaging = inhibitors of HIV Vif; HEK293T cells, Vif self-association by quenched fluorescence, imaging, 24 h; inhibition, % at 7.49 µM; actives 0.35% (n = 340,000); in the data active = inhibition above about 50%, passing the limit was not always enough; inconclusive = no clear call, values can overlap the other calls; inactive = below about 31%
# Cneo AK release = causes C. neoformans cell lysis | actives 0.2% (n = 360,000) | lysis activity, % at 15 µM | adenylate kinase release luminescence, 4 h; normalised: neutral wells 0, clomiphene wells 100;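 active = mean lysis activity across replicates of at least 80%, whatever share of replicates individually reach that level; inactive = mean lysis activity below 80%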
#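 Schedule: static 4 h at 37 °C with compound, 1 h detection; system: C. neoformans cells; benchmarks: Clomiphene as positive control; buffer or medium: fresh YPD medium; measure: luminescence rise reflecting yeast cell lysis; measured by: luminescent adenylate kinase detection reagent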
# PglD inh = PglD (C. jejuni) enzyme inhibition; inhibition, % at 12.5 µM; actives 0.098% (n = 360,000); purified PglD enzyme, DTNB colorimetric CoA detection; in the data active = inhibition above about 16%, passing the limit was not always enough; inconclusive = no clear call, values can overlap the other calls
# FGF22 binding = shifts melting point of recombinant human FGF22. Q9HCT0. recombinant FGF22 thermal shift, SYPRO orange fluorescence; percent of sucrose octasulfate shift, DMSO zero. activity (Tm shift, normalised), % at 9.99 µM. actives 1.5% (n = 340,000);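 active = mean Tm shift, scaled 0 neutral to 100 positive control, at about 1.3% or above, every replicate too, limit read from the data; inconclusive = no clear call, values can overlap the other calls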
# Target sequence (Q9HCT0 whole entry, looked up): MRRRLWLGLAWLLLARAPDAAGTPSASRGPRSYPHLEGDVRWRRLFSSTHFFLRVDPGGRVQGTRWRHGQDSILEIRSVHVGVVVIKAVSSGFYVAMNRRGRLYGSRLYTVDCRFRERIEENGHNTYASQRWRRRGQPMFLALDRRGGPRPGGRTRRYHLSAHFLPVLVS
# PGC1a acetyl inh = modulators of PGC1a acetylation. U2OS PGC1a acetylation, AlphaScreen anti-acetyl-lysine; with virally co-expressed GCN5 acetyltransferase. inhibition, % at 15.6 µM. actives 0.17% (n = 350,000);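 active = every replicate shows inhibition of at least 40%; inconclusive = mean inhibition at least 40% but some replicate below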;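 note: 0% = neutral control wells and 100% = positive control wells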
# rRNA inh HTS = inhibits bacterial ribosomal RNA function over humanized ribosomes; GFP signal change (wild-type ribosome), % (concentration not given with the values); E. coli WT GFP vs humanized-ribosome RFP mutants, fluorescence, 24 h; active compounds read low; DMSO median 0, no signal -100; actives 1.6% (n = 350,000);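 active = significant combined selectivity score with lowered wild-type GFP, culture density cut under 30%, mutant RFP and density less affected; inactive = any of these conditions unmet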
# AID977621 = wild-type E. coli growth inhibition versus H69 humanized strain – H69 mutant RFP, wild-type GFP, cherry-pick, dose response; 1,900 tested, under 10 active; activity change, negative = inhibition at 50 µM; AID 977621; fluorescence, 24 h; shares compounds with rRNA inh HTS;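 active = Wild-type ribosome reporter drop at least double the humanized mutant ribosome reporter drop, growth loss under a set limit; inconclusive = no clear call, values can overlap the other calls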;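 note: wild-type GFP and H69 mutant RFP strains grown together 50/50 in each well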
# AID977628 = growth of wild-type and h24-humanized E. coli strains – h24 mutant RFP vs wild-type GFP, cherry-pick, dose response. shares compounds with rRNA inh HTS. E. coli WT GFP strain growth, fluorescence, 24 h. activity change, negative = inhibition at 50 µM. 1,900 tested, under 10 active. AID 977628;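 active = compound lowering the normal-ribosome reporter at least twice as much as the humanized-ribosome reporter, growth loss under a set limit; inconclusive = no clear call, values can overlap the other calls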;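 note: wild-type GFP and h24 humanized RFP strains co-cultured 1 to 1 per well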
# * = called active by the depositor; u = inconclusive; x = no result given. In the library only some 2.9% were active in any assay of this set; here they are far more common.
SMILES,Vif imaging,Cneo AK release,PglD inh,FGF22 binding,PGC1a acetyl inh,rRNA inh HTS,AID977621,AID977628
C[C@H](CO)N1C[C@H](C)[C@H](CN(C)Cc2ccccc2)Oc2cc(C3=CCCC3)ccc2S1(=O)=O,x,9,-1,0,-23,-9,x,x
Cn1c(CC2C(=O)Nc3ccc(Br)cc32)nc2ccccc2c1=O (stereo not given),0,-1,4,0,36,-29*,-1.9,3.7
O=C(C[C@@H]1CC[C@@H]2[C@H](COC[C@H](O)CN2C(=O)Nc2ccc(Cl)cc2)O1)N1CCCCC1,x,-8,2,-1,-1,-22*,x,u
Cc1cc(C)cc(-c2nnc(SCC(=O)c3ccc4c(c3)OCCO4)o2)c1,-2,2,-5,x,-13,x,x,x
N#C/C(=N\Nc1cccc(F)c1)C(=N)N1CCCCCC1,-2,x,x,0,-8,17,x,x
C[C@@H]1CN([C@H](C)CO)S(=O)(=O)c2ccc(C3=CCCCC3)cc2O[C@@H]1CN(C)C(=O)CN(C)C,x,16,12,1,-32,4,x,x
CCNC(=O)C[C@H]1CC[C@@H]2[C@@H](COc3ccc(NC(C)=O)cc3C(=O)N2C)O1,x,2,4,0,4,3,x,x
COc1cccc(-c2ccc(SCc3ccccn3)nn2)c1,0,x,x,0,-11,-23*,x,u
CCc1nnc(NS(=O)(=O)c2ccc(NC(=O)c3cc(Cl)ccc3[N+](=O)[O-])cc2)s1,18,4,5,1,-13,-21*,-18,x
CO[C@H]1CN(C)C(=O)c2cc(NC(=O)C3CCC3)ccc2OC[C@H](C)N(CC2CCCCC2)C[C@H]1C,x,13,0,0,-7,1,x,x
O=C(c1cccs1)c1c[nH]cc1-c1ccccc1,9,1,12,0,-6,-30*,-0.54,-2.7
CNC[C@@H]1Oc2c(NC(=O)C3CCCCC3)cccc2C(=O)N([C@H](C)CO)C[C@@H]1C,x,2,-2,0,-3,4,x,x
CC(C)NC(=O)N(C)C[C@H]1OCCCC[C@@H](C)Oc2ccc(N(C)C)cc2C(=O)N([C@@H](C)CO)C[C@H]1C,x,0,2,-1,-1,7,x,x
CCOc1ccc(S(=O)(=O)N(C)c2ccc(OCC(=O)NCc3cccnc3)cc2)cc1,-8,x,x,0,-12,-20*,3.3,-9.2
CC(C)N1CCC(N2CCN(CCCc3ccccc3)CC2CCO)CC1 (stereo not given),-6,31,-6,0,10,12,x,x
COC(=O)[C@H]1[C@H](CO)[C@H]2Cn3c(ccc(-c4cncnc4)c3=O)[C@H]2N1C(=O)C1CCC1,x,52,1,0,-11,4,x,x
CCOc1ccc(C(=O)NCC(=O)OCC(=O)Nc2cccc(S(=O)(=O)N3CCCC3)c2)cc1,-2,-10,-9,0,0,-6,x,x
C=CCNC(=O)c1ccccc1CCc1ccccc1,-2,-3,1,0,-2,-26*,4.9,-3.4
C[C@@H]1CN([C@H](C)CO)C(=O)c2cc(-c3cncnc3)cnc2O[C@H]1CN(C)C(=O)Cc1ccccn1,x,-24,5,0,3,0,x,x
FC(F)(F)c1ccc(Cl)c(-n2c(Cc3cccs3)n[nH]c2=S)c1,1,3,3,0,7,-33*,-18,x
COc1ccc(NC(=O)CN(c2ccccc2OC)S(=O)(=O)c2cccs2)cc1Cl,-11,4,0,0,-16,-17*,-11,x
O=C(NCc1nc2ccccc2[nH]1)c1ccc(S(=O)(=O)N2CCCC2)cc1,0,4,3,0,-8,-29*,-19,x
COc1ccccc1C(=O)N1CC(=O)Nc2ccc(C)cc2C1c1ccc(F)cc1 (stereo not given),-9,-4,-5,0,8,0,x,x

# Bioassay records deposited in PubChem BioAssay by Broad Institute.
